Published values collected from several papers.
Protocols differ between the studies behind these lines.
Target: Death-associated protein kinase 1 (DAPK1, Homo sapiens, UniProt P53355)

| SMILES | read-out | mode | method | concentration | quantity | value |
| --- | --- | --- | --- | --- | --- | --- |
| Cn1cc(-c2cccc(N3CCc4c(sc5c4CC(C)(C)C5)C3=O)c2CO)cc(Nc2ccncn2)c1=O | enzyme activity | inhibitor | – | 1 µM | inhibition | 1% |
| COc1ncccc1-c1cnn2ccc(N3CCN(C(=O)OC(C)C)CC3)nc12 | binding | – | competition with immobilised ligand | 1 µM | remaining binding | 82% |
| CC(C)(C)c1cc(C=C(C#N)C#N)cc(Br)c1O | enzyme activity | inhibitor | – | 0.5 µM | remaining activity | 85.9% |
| Cc1nn(C)cc1-c1nc2c(N3CCN(Cc4ccc(Cl)cc4)CC3)c(Cl)cnc2[nH]1 | binding | – | competition with immobilised ligand | 1 µM | remaining binding | 80% |
| Nc1ncc(-c2nc(N3CCOCC3)nc(N3CCOCC3)n2)c(C(F)F)n1 | binding | – | competition with immobilised ligand | 10 µM | remaining binding | 94% |
| COc1cc(Nc2ncc(F)c(Nc3ccc4c(n3)NC(=O)C(C)(C)O4)n2)cc(OC)c1OC | binding | – | competition with immobilised ligand | 10 µM | inhibition | 97% |
| Cn1cncc1[C@](O)(COc1ccc(C#N)cc1-c1ccc(OC(F)(F)F)cc1)c1ccc(C#N)cc1 | cell-free assay | – | competition with immobilised ligand | 1 µM | remaining binding | 84% |
| O=c1[nH]c2ccccc2n1C1CCN(Cc2ccc(-c3[nH]c4cc5ncnc5cc4nc3-c3ccccc3)cc2)CC1 | cell-free assay | – | – | 0.5 µM | remaining signal | 82.9% |
| Cn1cc(-c2cc(F)cc(N3CCn4c(cc5c4CCCC5)C3=O)c2CO)cc(Nc2ccc(N3CCN(C4COC4)CC3)cn2)c1=O | enzyme activity | inhibitor | – | 0.1 µM | inhibition | 8% |
